Experimental data taken from ChEMBL document CHEMBL1145465, “PhoU is a persistence switch involved in persister formation and tolerance to multiple antibiotics and stresses in Escherichia coli” (2007).

Columns and labels:
Format in all cases: functional
Escherichia coli [1] = assay: Antibacterial activity against Escherichia coli K12 mutant JHU313 containing plasmid vector at 6 ug/ml after 48 hrs by disc diffusion method
Method in brief: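 Kirby-Bauer paper-disc assay: log-phase E. coli (10⁸ bacteria) grown in LB broth, spread on LB agar for confluent growth; 7 mm nitrocellulose discs soaked with antibiotic solution at the listed concentration (μg/ml) placed on surface; incubated 37°C for 48 h; diameter of growth-inhibition zone measured in mm. Strain is the phoU transposon mutant transformed by electroporation with empty vector control.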

Escherichia coli [2] = assay: Antibacterial activity against Escherichia coli K12 PhoU wild type W3110 at 1.5 ug/ml after 48 hrs by disc diffusion method
Method in brief: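 Kirby-Bauer disc assay. Log-phase LB broth culture (10⁸ bacteria) was spread on LB agar for confluent growth. 7 mm nitrocellulose discs soaked in antibiotic solution at the listed concentration were placed on the agar. Inhibition zone diameter (mm) was measured after 48 h at 37°C.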

Escherichia coli [3] = assay: Antibacterial activity against Escherichia coli K12 PhoU wild type W3110 assessed as cell count in stationary phase at 100 ug/ml after 1 day
Method in brief: (§1)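 Log-phase or stationary-phase cultures exposed to ampicillin 100 μg/ml in MOPS minimal medium (pH 5.0) at 37°C without shaking, for 5 h up to 10 days. Aliquots were taken at each time point, washed in saline and plated on LB plates for viable CFU/ml.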

Escherichia coli [4] = assay: Antibacterial activity against Escherichia coli K12 PhoU wild type W3110 assessed as cell count in stationary phase at 100 ug/ml after 1 week; method in brief: as §1
Escherichia coli [5] = assay: Antibacterial activity against Escherichia coli K12 containing deletion deltaphoB mutant assessed as cell count in stationary phase at 100 ug/ml after 5 hrs
Method in brief: (§2)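 Deletion mutants were made by the Datsenko–Wanner method. Log-phase or stationary-phase cultures were exposed to ampicillin at 100 μg/ml. CFU/ml was determined at the start and after 5, 24 and 72 h of exposure.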

Escherichia coli [6] = assay: Antibacterial activity against Escherichia coli K12 containing deletion deltahipA mutant assessed as cell count in log phase at 100 ug/ml after 5 hrs; method in brief: as §2
Escherichia coli [7] = assay: Antibacterial activity against Escherichia coli K12 containing deletion deltaphoB mutant assessed as cell count in stationary phase at 100 ug/ml after 24 hrs; method in brief: as §2
Escherichia coli [8] = assay: Antibacterial activity against Escherichia coli K12 PhoU wild type W3110 assessed as cell count in stationary phase at 3 ug/ml after 5 days
Method in brief: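 Log-phase or stationary-phase cultures were exposed to ampicillin (100 μg/ml) or norfloxacin (3 μg/ml) in MOPS minimal medium, pH 5.0, at 37°C without shaking, for 5 h to 10 days. Aliquots were saline-washed and plated on LB for CFU/ml.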

Escherichia coli [9] = assay: Antibacterial activity against Escherichia coli K12 PhoU wild type W3110 at 4 ug/ml after 48 hrs by disc diffusion method
Method in brief: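 Kirby-Bauer disc assay. Log-phase LB culture (10⁸ bacteria) was spread for confluent growth on LB agar. 7 mm nitrocellulose discs soaked in antibiotic at the listed concentrations were laid on the agar. Inhibition zone diameter (mm) was measured after 48 h at 37°C.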

Compound | inhibition zone (IZ) (Escherichia coli [1]) [mm] | inhibition zone (IZ) (Escherichia coli [2]) [mm] | CFU (Escherichia coli [3]) | CFU (Escherichia coli [4]) | CFU (Escherichia coli [5]) | CFU (Escherichia coli [6]) | CFU (Escherichia coli [7]) | CFU (Escherichia coli [8]) | inhibition zone (IZ) (Escherichia coli [9]) [mm]
CC1(C)S[C@@H]2[C@H](NC(=O)[C@H](N)c3ccccc3)C(=O)N2[C@H]1C(=O)O [AMPICILLIN] | 34 | 21 | 2 10^9/ml | 5 10^6/ml | 4 10^9/ml | 1 10^4/ml | 1.8 10^9/ml | – | –
CCn1cc(C(=O)O)c(=O)c2cc(F)c(N3CCNCC3)cc21 [NORFLOXACIN] | – | – | – | – | – | – | – | 4 10^6/ml | 32
